From PubChem BioAssay
FID counter = displaces DNA intercalator in HCV helicase counter-screen; DNA fluorescent intercalator displacement, fluorescence; inhibition, % at 7.9 µM; 0.17% of 290,000 active; in the data active = inhibition above about 37%;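 also: higher means more ethidium bromide displaced from hairpin DNA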
PvdQ acylase = blocks Pseudomonas aeruginosa PvdQ acylase activity; purified PvdQ acylase, fluorescence plate reader; inhibition, % at 10 µM; 0.063% of 340,000 active; AID 488965; in the data active = inhibition above about 30%, passing the limit was not always enough
VIM-2 inh = inhibitors of Pseudomonas aeruginosa VIM-2 metallo-beta-lactamase; purified VIM-2, nitrocefin hydrolysis, epi-absorbance fluorescence; inhibition, % at 5.6 µM; 0.89% of 290,000 active;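 active = inhibition above the mean of all tested compounds plus 3 SD, cutoff set per screening run, cut at about 7.5% in these data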;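 also: red hydrolysis product quenches plate fluorescence so inhibitors raise well fluorescence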
IMP-1 inh-1 = blocks Pseudomonas aeruginosa IMP-1 metallo-beta-lactamase; purified IMP-1, nitrocefin hydrolysis, epi-absorbance fluorescence; inhibition, % at 5.6 µM; 0.45% of 290,000 active; AID 1556;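 active = inhibition above the mean plus 3 SD of all compounds in the same screening run, cut at about 4.5% in these data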
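Assay system: purified recombinant IMP-1 beta-lactamase. Input: IMP-1 0.2 nM before substrate addition. Buffer or medium: Zinc- and detergent-supplemented HEPES buffer, pH 7.1. Schedule: 25 °C, 15 min preincubation, 25 min reaction. Signal: Epi-absorbance fluorescence, 480 nm excitation, 530 nm emission. Evaluation: percent inhibition from optical density relative to buffer-blank wells.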
RAD54 branch = RAD54 (human) branch migration inhibition; Q92698; 0.14% of 360,000 active; inhibition, % at 10.4 µM; RAD54 Holliday junction branch migration, FAM/BHQ fluorescence;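 active = mean normalized replicate activity at least 40 and at least half of replicates scoring 40 or more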;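 also: inhibitors cause a drop in the FAM fluorescence signal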
Target sequence (Q92698 whole entry, looked up): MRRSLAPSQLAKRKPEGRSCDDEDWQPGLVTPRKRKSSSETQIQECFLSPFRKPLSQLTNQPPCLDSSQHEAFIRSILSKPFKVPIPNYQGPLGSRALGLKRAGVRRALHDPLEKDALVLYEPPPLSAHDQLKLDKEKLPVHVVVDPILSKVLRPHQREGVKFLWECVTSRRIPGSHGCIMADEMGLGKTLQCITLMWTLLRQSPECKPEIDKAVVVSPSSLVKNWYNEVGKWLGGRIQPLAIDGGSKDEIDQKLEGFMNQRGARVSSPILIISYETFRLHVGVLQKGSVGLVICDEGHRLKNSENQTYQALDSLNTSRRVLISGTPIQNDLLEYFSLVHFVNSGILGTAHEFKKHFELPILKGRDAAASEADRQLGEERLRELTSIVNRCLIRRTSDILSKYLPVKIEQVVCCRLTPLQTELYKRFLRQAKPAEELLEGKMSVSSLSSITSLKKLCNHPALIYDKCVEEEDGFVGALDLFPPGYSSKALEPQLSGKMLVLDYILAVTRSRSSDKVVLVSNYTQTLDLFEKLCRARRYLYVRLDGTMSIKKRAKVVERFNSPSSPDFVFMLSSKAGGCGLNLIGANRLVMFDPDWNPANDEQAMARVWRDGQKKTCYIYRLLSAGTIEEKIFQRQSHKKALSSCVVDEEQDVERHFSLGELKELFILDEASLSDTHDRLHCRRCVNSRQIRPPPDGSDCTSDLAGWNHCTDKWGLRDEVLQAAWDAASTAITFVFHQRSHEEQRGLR
IMP-1 inh-2 = IMP-1 inhibition, counter-screen for VIM-2 inhibitors; shares compounds with VIM-2 inh; purified IMP-1, nitrocefin hydrolysis, epi-absorbance fluorescence; inhibition, % at 5.6 µM; 1,300 tested, under 10 active; AID 1856; call rule not given here
VIM-2 FRET inh = counter-screen for VIM-2 inhibitors: epi-absorbance artifacts via FRET. AID 1857. inhibition, % at 5.6 µM. shares compounds with VIM-2 inh. purified VIM-2, CCF2 FRET substrate hydrolysis. 23% of 1,300 active;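 active = inhibition above the mean of all tested compounds plus 3 SD, cut at about 19% in these data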
TEM-1 counter = selectivity counter-screen for VIM-2 inhibitors: E. coli TEM-1 inhibitors; shares compounds with VIM-2 inh; Purified TEM-1, nitrocefin hydrolysis, epi-absorbance fluorescence; inhibition, % at 5.6 µM; 3% of 1,300 active; AID 1866;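 active = inhibition above that campaign's mean inhibition plus 3 SD, cut at about 0.46% in these data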
VIM-2 inh conf = confirmation of P. aeruginosa VIM-2 metallo-beta-lactamase inhibitors; AID 2187; inhibition, % at 5.6 µM; shares compounds with VIM-2 inh; purified VIM-2, nitrocefin hydrolysis, epi-absorbance; 96% of 1,300 active;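 active = inhibition of the VIM-2 beta-lactamase enzyme above about 11% from the earlier first-round screen, limit read from the data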
Hits are given with their value; - = inactive; . = no result shown. Most compounds without a hit are left out; they make up all but 1% or so of the library.

SMILES	FID counter	PvdQ acylase	VIM-2 inh	IMP-1 inh-1	RAD54 branch	IMP-1 inh-2	VIM-2 FRET inh	TEM-1 counter	VIM-2 inh conf
O=C1C(Br)=Cc2cccc3cccc1c23	-	-	15	-	-	-	-	-	20
O=C(Nc1ccccc1)N[C@@H]1CC[C@H](CCNS(=O)(=O)c2ccccc2F)O[C@H]1CO	.	.	.	.	-	.	.	.	.
O=C(O)c1cccc(-n2cccc2/C=C2/SC(=O)N(CC(=O)N3CCCC3)C2=O)c1	-	-	-	-	-	.	.	.	.
CCN1CCN(c2ccc(NC(=O)c3ccc(Br)o3)cc2)CC1	-	-	15	-	-	-	-	-	24
C[C@@H]1CN([C@@H](C)CO)C(=O)c2cc(NS(=O)(=O)c3cn(C)cn3)ccc2O[C@@H](C)CCCCO[C@@H]1CN(C)Cc1ccc(C(F)(F)F)cc1	.	.	.	.	-	.	.	.	.
CCOC(=O)N=S(N)(=O)c1ccc(Cl)cc1 (stereo not given)	-	-	15	-	-	-	32	-	26
O=C(C[C@@H]1C[C@H]2c3cc(NC(=O)C4CCC4)ccc3O[C@H]2[C@H](CO)O1)NCc1ccccn1	.	.	.	.	-	.	.	.	.
CCN(CC)CCCNc1nc(-n2nc(C)cc2C)nc2sc3c(c12)CC(C)(C)OC3	-	-	-	-	.	.	.	.	.
COc1ccc(-c2coc3cc4oc(=O)c(CC(=O)O)c(C)c4cc23)cc1	-	-	-	-	-	.	.	.	.
Cc1noc(C)c1NC(=O)N(C)C[C@H]1Oc2ccc(NC(=O)Cc3cn(C)c4ccccc34)cc2C(=O)N([C@@H](C)CO)C[C@@H]1C	.	.	.	.	-	.	.	.	.
CC(C)Cn1c(-c2nn(C)cc2Cl)n[nH]c1=S	-	-	-	-	-	.	.	.	.
CCCN(CCC)C(=O)c1cc2c(=O)n3cccc(C)c3nc2s1	-	-	12	-	-	-	-	-	17
Cc1cc(=O)oc2c3c(cc(OCC(=O)N[C@@H](Cc4ccccc4)C(=O)O)c12)OC(C)(C)CC3	-	-	22	-	-	-	40	-	25
CC1CC(C)CN(c2ccc([N+](=O)[O-])cc2-c2nn[nH]n2)C1 (stereo not given)	-	-	33	-	-	-	61	2.3	45
COc1ccc(CNC(=O)C[C@H]2CC[C@H](NC(=O)c3ccc4c(c3)OCO4)[C@H](CO)O2)cc1	.	.	.	.	-	.	.	.	.
COc1cc([N+](=O)[O-])ccc1-c1ccc(/C=N\n2cnnc2)o1	-	-	45	-	-	-	-	-	45
CCOc1ccccc1C(=O)Nc1ccc(S(=O)(=O)N2CCN(C)CC2)cc1	-	-	18	-	-	-	-	-	31
Cc1c(OC(C)C(=O)NCCCn2ccnc2)ccc2c3c(c(=O)oc12)CCC3 (stereo not given)	-	-	49	-	-	-	-	-	64
Cc1c(C)c2ccc(OCC(=O)NCCCn3ccnc3)c(C)c2oc1=O	-	-	42.4	-	-	-	-	-	49.0
CN1[C@@H]2c3ccc(-c4ccncc4)c(=O)n3C[C@H]1[C@H](CO)[C@H]2C(=O)NC1CCCCC1	.	.	.	.	-	.	.	.	.
CC(=O)Nc1ccc2c(c1)C(=O)N(C)[C@H]1CC[C@H](CC(=O)N3CCc4ccccc4C3)O[C@@H]1CO2	.	.	.	.	-	.	.	.	.
COc1ccc(S(=O)(=O)N(C)C[C@@H]2Oc3c(NC(=O)C4CCCCC4)cccc3C(=O)N([C@H](C)CO)C[C@@H]2C)cc1	.	.	.	.	-	.	.	.	.
CCOc1cccc(-c2cc(N3CCN(CCO)CC3)n3nccc3n2)c1	.	.	.	.	-	.	.	.	.
C[C@@H]1CN([C@@H](C)CO)C(=O)c2cc(NS(=O)(=O)c3cccs3)ccc2O[C@H]1CN(C)S(=O)(=O)c1ccc(F)cc1	.	.	.	.	-	.	.	.	.
Cn1cc(-c2ccccc2C(=O)O)c(=O)c2cc(Cl)ccc21	-	-	13.2	-	-	-	27.3	-	18.4
O=Nc1c2nc3ccccc3n(O)c-2c2ccccc12	-	-	16	-	-	-	-	-	27
CCOC(=O)N=S(N)(=O)c1ccccc1 (stereo not given)	-	-	23	-	-	-	51	-	34
Cc1c(OC(C)C(=O)NCCN2CCOCC2)ccc2c3c(c(=O)oc12)CCC3 (stereo not given)	-	-	19	-	-	-	-	-	26
